Data reported in ChEMBL document CHEMBL1145210, “Novel cyano- and N-isopropylamidino-substituted derivatives of benzo[b]thiophene-2-carboxanilides and benzo[b]thieno[2,3-c]quinolones: synthesis, photochemical synthesis, crystal structure determination, and antitumor evaluation. 2” (J Med Chem, 2005).
pIC50: −log10 of the molar value.

Columns and labels:
[1] = In vitro Inhibition on growth of human Hep 2 laryngeal carcinoma cell line; type: functional
In short: (§1)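 Monolayer cultures in DMEM with 10% FBS, 2 mM L-glutamine, penicillin/streptomycin, 37 °C, 5% CO2. Cells plated on day 0 at densities set by doubling time (1 × 10⁴/mL HeLa, Hep-2, MiaPaCa-2, SW 620; 2 × 10⁴/mL MCF-7; 3 × 10⁴/mL WI 38). Compound added at five 10-fold dilutions (10^-8 to 10^-4 mol/L) for 72 h. MTT read at 570 nm, converted to percentage growth versus time-zero and untreated controls. Quadruplicate points, three experiments. IC50 by linear regression.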

MCF7 = assay: In vitro Inhibition on growth of human MCF 7 breast carcinoma cell line; type: functional, cell-based; in short: as §1
SW-620 [2] = assay: In vitro Inhibition on growth of human SW 620 colon carcinoma cell line; type: functional, cell-based; in short: as §1
[3] = In vitro Inhibition on growth of human WI 38 diploid fibroblast cell line; type: functional, cell-based; in short: as §1
MIA PaCa-2 [4] = assay: In vitro Inhibition on growth of human MiaPaCa-2 pancreatic carcinoma cell line; type: functional, cell-based; in short: as §1
HeLa [5] = assay: In vitro Inhibition on growth of human HeLa cervical carcinoma cell line; type: functional, cell-based; in short: as §1
MIA PaCa-2 [6] = assay: Percentage of apoptosis induced by compound in MiaPaCa-2 cell line at 5 uM concentration after 72 h; type: functional, Homo sapiens
In short: (§2)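 Annexin-V assay after 72 h exposure to 5 or 10 µM. Cells washed with PBS, pelleted, and stained with Annexin-V-fluorescein plus propidium iodide in Hepes buffer. Scored by fluorescence microscopy: Annexin-V-positive cells counted as apoptotic, Annexin-V/PI double-positive as necrotic. Apoptotic fraction given as percentage of total cells.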

SW-620 [7] = assay: Percentage of apoptosis induced by compound in SW 620 cell line at 5 uM concentration after 72 h; type: functional, Homo sapiens; in short: as §2
HeLa [8] = assay: Percentage of apoptosis induced by compound in HeLa cell line after at 10 uM concentration 72 h; type: functional, Homo sapiens; in short: as §2
SW-620 [9] = assay: Percentage of apoptosis induced by compound in SW 620 cell line at 10 uM concentration after 72 h; type: functional, Homo sapiens; in short: as §2
MIA PaCa-2 [10] = assay: Percentage of apoptosis induced by compound in MiaPaCa-2 cell line at 10 uM concentration after 72 h; type: functional, Homo sapiens; in short: as §2
HeLa [11] = assay: Percentage of apoptosis induced by compound in HeLa cell line after at 5 uM concentration 72 h; type: functional, Homo sapiens; in short: as §2

Row | SMILES | pIC50 [1] | pIC50 (MCF7) | pIC50 (SW-620 [2]) | pIC50 [3] | pIC50 (MIA PaCa-2 [4]) | pIC50 (HeLa [5]) | Apoptosis (MIA PaCa-2 [6]) | Apoptosis (SW-620 [7]) | Apoptosis (HeLa [8]) | Apoptosis (SW-620 [9]) | Apoptosis (MIA PaCa-2 [10]) | Apoptosis (HeLa [11])
1 | CC(C)/N=C(/N)c1ccc2c(Cl)c(C(=O)Nc3ccc(Br)cc3)sc2c1 | 5.50 | 5.58 | 5.38 | 5.44 | 5.60 | 5.52 | – | – | – | – | – | –
2 | Cc1ccc(NC(=O)c2sc3cc(/C(N)=N\C(C)C)ccc3c2Cl)cc1 | 5.53 | 5.14 | 5.45 | 5.69 | 5.29 | 5.63 | – | – | – | – | – | –
3 | N#Cc1ccc2c(Cl)c(C(=O)Nc3ccc(Br)cc3)sc2c1 | < 4.00 | < 4.00 | < 4.00 | 5.22 | < 4.00 | < 4.00 | – | – | – | – | – | –
4 | Cc1ccc2c(Cl)c(C(=O)Nc3ccc(/C(N)=N\C(C)C)cc3)sc2c1 | 5.40 | 5.46 | 5.45 | 5.48 | 5.35 | 5.52 | – | – | – | – | – | –
5 | CC(C)/N=C(/N)c1ccc2nc(O)c3sc4cc(C#N)ccc4c3c2c1 | ≤ 4.00 | < 4.00 | < 4.00 | ≤ 4.00 | 4.38 | 5.21 | – | – | – | – | – | –
6 | COC(=O)c1ccc2c(Cl)c(C(=O)Nc3ccccc3)sc2c1 | < 4.00 | < 4.00 | 4.02 | 4.27 | < 4.00 | < 4.00 | – | – | – | – | – | –
7 | COc1ccc2c(Cl)c(C(=O)Nc3ccc(C(=N)NC(C)C)cc3)sc2c1 | 5.59 | 5.43 | 5.41 | 5.40 | 5.33 | 5.57 | – | – | – | – | – | –
8 | CC(C)/N=C(/N)c1ccc2nc(O)c3sc4cc(Br)ccc4c3c2c1 | 5.16 | 5.24 | 5.16 | 4.72 | 5.43 | 5.77 | – | – | – | – | – | –
9 | CC(C)/N=C(/N)c1ccc2nc(O)c3sc4ccccc4c3c2c1 | 4.78 | 5.87 | 4.49 | ≤ 4.00 | 5.14 | 4.60 | 4% | 9% | 11% | 13% | 11% | 9%
10 | CC(C)/N=C(/N)c1ccc(NC(=O)c2sc3cc(C#N)ccc3c2Cl)cc1 | 4.68 | 4.62 | 5.10 | 4.60 | 5.06 | 4.65 | – | – | – | – | – | –
11 | CC(C)/N=C(/N)c1ccc2c(Cl)c(C(=O)Nc3ccccc3)sc2c1 | 4.62 | 5.90 | 5.34 | 5.33 | 5.14 | 5.37 | – | – | – | – | – | –
12 | CC(C)/N=C(/N)c1ccc2c(c1)sc1c(O)nc3ccc(/C(N)=N\C(C)C)cc3c12 | < 4.00 | 4.11 | ≤ 4.00 | ≤ 4.00 | 4.06 | 4.50 | – | – | – | – | – | –
13 | COc1ccc(NC(=O)c2sc3cc(C#N)ccc3c2Cl)cc1 | 4.32 | 4.76 | < 4.00 | 4.63 | 4.04 | 4.39 | – | – | – | – | – | –
14 | COc1ccc(NC(=O)c2sc3cc(C(=N)NC(C)C)ccc3c2Cl)cc1 | 5.01 | 4.76 | 5.08 | 4.53 | 4.65 | 5.23 | – | – | – | – | – | –
15 | CC(C)/N=C(/N)c1ccc(NC(=O)c2sc3cc(/C(N)=N\C(C)C)ccc3c2Cl)cc1 | 4.17 | 4.81 | < 4.00 | 4.06 | 4.12 | 4.59 | – | – | – | – | – | –
16 | COC(=O)c1ccc2nc(O)c3sc4cc(C(=N)NC(C)C)ccc4c3c2c1 | 4.01 | 5.25 | 5.09 | 5.27 | 5.16 | 4.80 | 6% | 6% | 15% | 7% | 14% | 13%
17 | COC(=O)c1ccc(NC(=O)c2sc3ccccc3c2Cl)cc1 | < 4.00 | < 4.00 | < 4.00 | 4.35 | < 4.00 | < 4.00 | – | – | – | – | – | –
18 | COC(=O)c1ccc(NC(=O)c2sc3cc(C(=N)NC(C)C)ccc3c2Cl)cc1 | 5.09 | 5.63 | 5.44 | 5.16 | 5.15 | 5.25 | – | – | – | – | – | –
19 | CC(C)/N=C(/N)c1ccc(NC(=O)c2sc3ccccc3c2Cl)cc1 | 4.82 | 5.71 | 4.56 | 4.44 | 5.16 | 4.89 | – | – | – | – | – | –
20 | CC(C)/N=C(/N)c1ccc2c(c1)sc1c(O)nc3ccccc3c12 | 4.68 | 4.67 | 5.42 | 4.43 | 4.74 | 4.31 | – | – | – | – | – | –
21 | N#Cc1ccc(NC(=O)c2sc3ccccc3c2Cl)cc1 | 5.19 | 4.00 | < 4.00 | 5.09 | < 4.00 | 6.07 | – | – | – | – | – | –
22 | COc1ccc2c(c1)sc1c(O)nc3ccc(C(=N)NC(C)C)cc3c12 | 4.46 | 4.42 | 4.69 | 4.39 | 5.17 | 5.63 | – | – | – | – | – | –
23 | N#Cc1ccc2c(Cl)c(C(=O)Nc3ccccc3)sc2c1 | 6.16 | 4.07 | ≤ 4.00 | ≤ 4.00 | < 4.00 | 6.46 | – | – | – | – | – | –
24 | CC(C)/N=C(/N)c1ccc(NC(=O)c2sc3cc(Br)ccc3c2Cl)cc1 | 5.63 | 5.60 | 5.41 | 5.52 | 5.45 | 5.67 | – | – | – | – | – | –
25 | Cc1ccc2nc(O)c3sc4cc(/C(N)=N\C(C)C)ccc4c3c2c1 | 5.07 | 5.25 | 4.64 | 4.72 | 5.18 | 5.19 | – | – | – | – | – | –
26 | Cc1ccc(NC(=O)c2sc3cc(C#N)ccc3c2Cl)cc1 | < 4.00 | < 4.00 | < 4.00 | 6.12 | < 4.00 | < 4.00 | – | – | – | – | – | –
27 | CC(C)/N=C(/N)c1ccc2c(c1)sc1c(O)nc3ccc(Br)cc3c12 | 5.01 | 5.20 | 4.88 | 5.41 | 5.10 | 5.05 | 3% | 9% | 15% | 13% | 11% | 10%
28 | COC(=O)c1ccc2c(Cl)c(C(=O)Nc3ccc(C(=N)NC(C)C)cc3)sc2c1 | 5.27 | 5.91 | 5.44 | 5.55 | 5.46 | 5.65 | – | – | – | – | – | –
